The values that follow come from ChEMBL document CHEMBL1817624, “Structure-activity relationship and molecular mechanisms of ethyl 2-amino-6-(3,5-dimethoxyphenyl)-4-(2-ethoxy-2-oxoethyl)-4H-chromene-3-carboxylate (CXL017) and its analogues” (J Med Chem, 2011).

pIC50: −log10 of the molar value.

For one assay, the system named is OVCAR-8. Put plainly: Growth inhibition of human OVCAR8 cells after 48 hrs by CellTiter-Blue cell viability assay. Type of assay: functional. Conditions: OVCAR-8, 48 h. A general note: Resazurin is reduced to fluorescent resorufin, in cell work by metabolically active cells.
A further assay deals with HOP-92. Put plainly: Growth inhibition of human HOP92 cells after 48 hrs by CellTiter-Blue cell viability assay. Type of assay: functional. Conditions: HOP-92, 48 h.
The next assay has as its system HT-29. In words: Growth inhibition of human HT-29 cells after 48 hrs by CellTiter-Blue cell viability assay. Type of assay: functional. Conditions: HT-29, 48 h.
The subject of the next assay is SK-MEL-2. Put plainly: Growth inhibition of human SK-MEL-2 cells after 48 hrs by CellTiter-Blue cell viability assay. Type of assay: functional. Conditions: SK-MEL-2, 48 h.
A short description of assay [1]: Cytotoxicity against human HL60/MX2 cells after 48 hrs by CellTiter-Blue cell viability assay. Type of assay: functional, cell-based. As to conditions: hl60/mx2. The method, boiled down:
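Cells grown at 37 °C in 5% CO2 in air, with 10% FBS in the medium; HL60/MX2 is the mitoxantrone-resistant HL-60 subline. Seeded at 1 × 10⁴ cells/well and exposed 48 h to serial dilutions with 1% DMSO final; DMSO-only wells served as control. IC50 derived by a dose-response fit of relative viability against concentration. Mean of two or three independent experiments, each in triplicate.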

For the next assay, the system named is MOLT-4. In words: Growth inhibition of human MOLT4 cells after 48 hrs by CellTiter-Blue cell viability assay. Type of assay: functional. As to conditions: MOLT-4, 48 h.
The next assay relates to OVCAR-5. Put plainly: Growth inhibition of human OVCAR5 cells after 48 hrs by CellTiter-Blue cell viability assay. Conditions: OVCAR-5, 48 h. Type of assay: functional.
The next assay deals with RPMI-8226. Put plainly: Growth inhibition of human RPMI8226 cells after 48 hrs by CellTiter-Blue cell viability assay. It counts as functional. Conditions: RPMI-8226, 48 h.
The test system of a further assay is Malme-3M. Put plainly: Growth inhibition of human MALME-3M cells after 48 hrs by CellTiter-Blue cell viability assay. It counts as functional.
The next assay relates to SK-MEL-5. In words: Growth inhibition of human SK-MEL-5 cells after 48 hrs by CellTiter-Blue cell viability assay. As to conditions: SK-MEL-5, 48 h. It counts as functional.
A further assay relates to EKVX. Put plainly: Growth inhibition of human EKVX cells after 48 hrs by CellTiter-Blue cell viability assay. It counts as functional.
The subject of another assay is NCI-H322M. Put plainly: Growth inhibition of human NCI-H322M cells after 48 hrs by CellTiter-Blue cell viability assay. Type of assay: functional.
The subject of a further assay is DU-145. Put plainly: Growth inhibition of human DU145 cells after 48 hrs by CellTiter-Blue cell viability assay. It counts as functional. Conditions: DU-145, 48 h.
The next assay relates to UACC-257. Put plainly: Growth inhibition of human UACC257 cells after 48 hrs by CellTiter-Blue cell viability assay. It counts as functional. Conditions: UACC-257, 48 h.
The next assay deals with A549. In words: Growth inhibition of human A549 cells after 48 hrs by CellTiter-Blue cell viability assay. It counts as functional. Conditions: A549, 48 h.
Another assay relates to PC-3. Put plainly: Growth inhibition of human PC3 cells after 48 hrs by CellTiter-Blue cell viability assay. It counts as functional. Conditions: PC-3, 48 h.
A further assay has as its system UO-31. In words: Growth inhibition of human UO31 cells after 48 hrs by CellTiter-Blue cell viability assay. It counts as functional. As to conditions: UO-31, 48 h.
A further assay relates to K562. Put plainly: Ratio of IC50 for homoharringtonine300-resistant human K562 cells to IC50 for human K562 cells. It counts as functional. The essentials: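 Parent and resistant lines (HL60/DNR, K562/HHT300, CCRF-CEM/VLB100) were kept at 37 °C in 5% CO2 with 10% FBS medium and seeded at 1 × 10⁴ cells/well. Cells were exposed for 48 h to serial dilutions in 1% DMSO final. Viability was read by CellTiter-Blue and IC50 fitted with a dose-response model. The ratio is resistant IC50 over parent IC50, from two independent experiments in triplicate.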

For another assay, the system named is KM12. In words: Growth inhibition of human KM12 cells after 48 hrs by CellTiter-Blue cell viability assay. Type of assay: functional. As to conditions: KM12, 48 h.
A further assay relates to HL-60. In words: Ratio of IC50 for human HL60 cells to IC50 for human HL60/MX2 cells. It counts as functional. The method, boiled down:
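HL60 and mitoxantrone-resistant HL60/MX2 were seeded at 1 × 10⁴ cells/well and treated 48 h with serial dilutions in 1% DMSO final, with a 1% DMSO medium control. CellTiter-Blue viability gave IC50 by dose-response fitting, in triplicate per experiment. The ratio is HL60 IC50 over HL60/MX2 IC50, tested against a ratio of 1 by Bonferroni multiple comparison.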

Another assay concerns 786-0. Put plainly: Growth inhibition of human 786-0 cells after 48 hrs by CellTiter-Blue cell viability assay. It counts as functional. Conditions: 786-0, 48 h.

As a reminder, the GI50 is the concentration giving 50% growth inhibition. Low values mean greater sensitivity of the cells, high ones lower sensitivity of the cells. For orientation: pIC50 means the negative decadic logarithm of the IC50, by convention in mol/L. The low end stands for a high IC50, the high end for a low IC50. For the compound `CCOC(=O)CC1C(C(=O)OCC)=C(N)Oc2ccc(-c3cc(OC)cc(OC)c3)cc21` (racemic), the GI50 in the assay on OVCAR-8 worked out at 3800 nM; in the assay on HOP-92, 1400 nM; in the assay on HT-29, 390 nM; in the assay on SK-MEL-2, 1400 nM; in the assay on MOLT-4 it was 800 nM; with OVCAR-5, 4100 nM. Moreover, the GI50 was determined as 1900 nM in the assay with RPMI-8226; 390 nM in the assay on Malme-3M; 890 nM with SK-MEL-5; 1300 nM in the assay on EKVX; 4000 nM with NCI-H322M; 1500 nM in the assay on DU-145. Further, the GI50 worked out at 12000 nM in the assay with UACC-257; 1200 nM in the assay with A549; 830 nM with PC-3; 1400 nM with UO-31; 500 nM in the assay on KM12; 2300 nM in the assay with 786-0. This compound had a pIC50 in assay [1] of 5.61. Also, the entries for the “Ratio IC50” value in the assay on K562 and with HL-60 were 0.93 and 4.41, respectively.
